For data set [1], the target named is T1, Toll-like receptor 4 (Mus musculus, UniProt Q9QUK6).
T1 sequence (Q9QUK6 whole entry): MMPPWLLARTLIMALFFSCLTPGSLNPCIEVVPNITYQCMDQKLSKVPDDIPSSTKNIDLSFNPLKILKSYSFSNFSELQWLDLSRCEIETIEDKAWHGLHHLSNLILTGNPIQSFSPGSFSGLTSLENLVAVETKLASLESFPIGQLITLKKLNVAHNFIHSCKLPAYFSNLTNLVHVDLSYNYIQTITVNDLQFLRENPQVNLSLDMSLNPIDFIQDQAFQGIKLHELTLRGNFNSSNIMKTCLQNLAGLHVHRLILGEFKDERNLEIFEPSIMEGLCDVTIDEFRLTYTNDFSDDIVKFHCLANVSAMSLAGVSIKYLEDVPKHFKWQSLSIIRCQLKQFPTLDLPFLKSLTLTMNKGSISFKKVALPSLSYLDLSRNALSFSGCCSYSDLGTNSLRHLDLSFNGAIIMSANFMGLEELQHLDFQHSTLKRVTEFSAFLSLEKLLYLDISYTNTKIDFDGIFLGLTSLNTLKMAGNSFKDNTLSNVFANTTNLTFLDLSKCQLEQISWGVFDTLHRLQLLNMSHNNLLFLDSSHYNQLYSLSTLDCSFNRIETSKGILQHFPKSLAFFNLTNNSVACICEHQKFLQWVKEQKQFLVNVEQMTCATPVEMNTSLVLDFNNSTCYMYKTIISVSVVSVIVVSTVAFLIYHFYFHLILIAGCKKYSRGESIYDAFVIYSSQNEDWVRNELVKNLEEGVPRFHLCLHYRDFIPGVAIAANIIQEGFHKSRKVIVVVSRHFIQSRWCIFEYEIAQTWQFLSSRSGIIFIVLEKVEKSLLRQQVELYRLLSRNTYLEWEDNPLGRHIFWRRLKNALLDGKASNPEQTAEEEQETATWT
Description: Agonist activity at mouse TLR4 expressed in HEK293 blue cells assessed as induction of NF-kappaB activation-mediated SEAP production after 20 to 24 hrs by colorimetric assay. In kind it is cell-based. An outline of the steps: (§1)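 HEK-Blue cells expressing human or mouse TLR4, 2.5 × 10⁴/well in DMEM with 10% FBS, pyruvate, glutamine and antibiotics. Graded doses from 20 mM DMSO stocks, final DMSO 0.05%. Supernatants harvested after 20–24 h; SEAP read by colorimetric substrate at 630 nm. EC50 taken as the concentration giving 50% of maximal activation. LPS 100 ng/mL served as positive control.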

Data set [2] concerns the target T2, Toll-like receptor 4 (Homo sapiens, UniProt O00206). Description: Agonist activity at human TLR4 expressed in HEK293 blue cells assessed as induction of NF-kappaB activation-mediated SEAP production after 20 to 24 hrs by colorimetric assay. In kind it is cell-based. An outline of the steps: as §1
For data set [3], the target named is T2, Toll-like receptor 4. The experiment in a line: Agonist activity at human TLR4 expressed in HEK293 blue cells assessed as induction of NF-kappaB activation-mediated SEAP production by measuring AUC after 20 to 24 hrs by colorimetric assay relative to N-cyclohexyl-2-(5-methyl-4-oxo-3-phenyl-4,5-dihydro-3H-pyrimido[5,4-b]indol-2-ylthio)acetamide. In kind it is cell-based.

Data set [4] addresses T3, Toll-like receptor 4 (Mus musculus) (UniProt Q9QUK6).
T3 sequence (whole entry): T1 sequence (Q9QUK6 whole entry)
Description: Agonist activity at mouse TLR4 expressed in HEK293 blue cells assessed as induction of NF-kappaB activation-mediated SEAP production by measuring AUC after 20 to 24 hrs by colorimetric assay relative to N-cyclohexyl-2-(5-methyl-4-oxo-3-phenyl-4,5-dihydro-3H-pyrimido[5,4-b]indol-2-ylthio)acetamide. In kind it is cell-based.

Data set [5] is described as follows: Cytotoxicity against C57BL/6 mouse primary BMDC assessed as cell viability at 5 uM after 18 hrs by MTT assay relative to control. The following applies: primary BMDC (bone marrow-derived dendritic cells), read-out: Activity. In kind it is cell-based. For orientation: Tetrazolium assays rely on reduction of a dye to a coloured formazan, in cell work by metabolically active cells.

The target in data set [6] is T3, Toll-like receptor 4 (Mus musculus). The experiment in a line: Agonist activity at TLR4 in C57BL/6 mouse primary BMDC assessed as induction of IL-6 release at 5 uM after 18 hrs by ELISA relative to N-cyclohexyl-2-(5-methyl-4-oxo-3-phenyl-4,5-dihydro-3H-pyrimido[5,4-b]indol-2-ylthio)acetamide.

Results on 23 molecules are retold here after ChEMBL document CHEMBL4028879, “Structure-Activity Relationship Studies of Pyrimido[5,4-b]indoles as Selective Toll-Like Receptor 4 Ligands” (J Med Chem, 2017).

SMILES strings stand for the structures.

T2 sequence (O00206 whole entry): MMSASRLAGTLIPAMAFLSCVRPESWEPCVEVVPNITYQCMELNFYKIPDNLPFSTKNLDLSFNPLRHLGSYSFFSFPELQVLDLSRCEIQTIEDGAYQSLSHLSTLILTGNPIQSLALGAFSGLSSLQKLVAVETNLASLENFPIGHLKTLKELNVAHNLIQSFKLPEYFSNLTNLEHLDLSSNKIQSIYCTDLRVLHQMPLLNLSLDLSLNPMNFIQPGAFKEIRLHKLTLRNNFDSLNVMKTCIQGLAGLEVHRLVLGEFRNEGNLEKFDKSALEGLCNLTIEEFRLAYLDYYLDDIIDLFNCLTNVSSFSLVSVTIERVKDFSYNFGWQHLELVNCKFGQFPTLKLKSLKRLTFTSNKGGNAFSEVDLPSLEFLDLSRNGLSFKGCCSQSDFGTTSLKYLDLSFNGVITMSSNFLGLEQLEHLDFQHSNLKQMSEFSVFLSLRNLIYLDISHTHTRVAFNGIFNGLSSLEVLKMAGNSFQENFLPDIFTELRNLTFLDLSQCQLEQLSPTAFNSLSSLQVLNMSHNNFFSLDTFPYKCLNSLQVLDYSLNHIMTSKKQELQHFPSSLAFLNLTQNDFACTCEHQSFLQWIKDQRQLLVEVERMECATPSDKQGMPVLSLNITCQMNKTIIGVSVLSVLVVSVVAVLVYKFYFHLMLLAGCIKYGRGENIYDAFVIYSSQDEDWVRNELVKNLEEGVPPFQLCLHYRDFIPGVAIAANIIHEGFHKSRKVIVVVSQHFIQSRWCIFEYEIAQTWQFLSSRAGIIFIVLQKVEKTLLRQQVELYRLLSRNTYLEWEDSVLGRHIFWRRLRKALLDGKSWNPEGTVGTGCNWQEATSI

Usually EC50 stands for the concentration at which the effect is half-maximal. Consider `Cn1c2ccc(NC(=O)c3ccccc3)cc2c2nc(SCC(=O)NC3CCCCC3)n(-c3ccccc3)c(=O)c21`, for which the half-maximal effective concentration (EC50) in data set [1] and in data set [2] was more than 10 µM throughout. Besides, the Activity came to 26% in data set [3], 2% in data set [4] and 7% in data set [6]. In data set [5], the viability at 18 h, 5 µM turned out to be 43%.

In the case of `Cn1c2cc(Br)ccc2c2nc(SCC(=O)NC3CCCCC3)n(-c3ccccc3)c(=O)c21`, the values for the half-maximal effective concentration (EC50) in data set [1] and in data set [2] were 4.89 µM and more than 10 µM, respectively. In addition, the Activity in data set [3] came to 40%; in data set [4], 34%; in data set [6], 73%. Besides, the viability at 18 h, 5 µM in data set [5] came to 93%.

Regarding `Cn1c2c(c3nc(SCC(=O)NC4CCCCC4)n(-c4ccccc4)c(=O)c31)CCCC2`, the EC50 in data set [1] and in data set [2] was more than 10 µM in each case. For the same molecule, the Activity in data set [3] worked out at 8%; in data set [4] it was 13%; in data set [6], 65%. In data set [5], the viability at 18 h, 5 µM came to 106%.

For `CCCCCCCC(=O)Nc1ccc2c(c1)c1nc(SCC(=O)NC3CCCCC3)n(-c3ccccc3)c(=O)c1n2C`, the EC50 in data set [1] and in data set [2] was more than 10 µM each time. Besides, the Activity in data set [3] was determined as 15%; in data set [4] it was 1%; in data set [6], 0%. Moreover, the viability at 18 h, 5 µM in data set [5] was determined as 35%.

`Cn1c2ccccc2c2nc(NCCC(=O)NC3CCCCC3)n(-c3ccccc3)c(=O)c21`: the EC50 in data set [1] and in data set [2] was more than 10 µM throughout. The Activity was 8% in data set [3], 2% in data set [4] and 0% in data set [6]. Also, in data set [5], the viability at 18 h, 5 µM was 92%.

Consider `Cn1c2ccc(NC(=O)CCC(=O)O)cc2c2nc(SCC(=O)NC3CCCCC3)n(-c3ccccc3)c(=O)c21`, for which the 50% effective concentration (EC50) in data set [1] and in data set [2] was more than 10 µM throughout. Besides, the Activity in data set [3] was 28%; in data set [4], 3%; in data set [6] it was 0%. Besides, the viability at 18 h, 5 µM in data set [5] stood at 75%.

For `Cn1c2ccc(C#N)cc2c2nc(SCC(=O)NC3CCCCC3)n(-c3ccccc3)c(=O)c21`, the EC50 in data set [1] and in data set [2] was more than 10 µM throughout. The Activity was 12% in data set [3], 14% in data set [4] and 45% in data set [6]. For the same molecule, the viability at 18 h, 5 µM in data set [5] is 107%.

For `O=C(CSc1nc2c3c([nH]c2c(=O)n1-c1ccccc1)CCCCC3)NC1CCCCC1`, the EC50 in data set [1] was 2.83 µM; in data set [2], 7.42 µM. Moreover, the Activity in data set [3] was found to be 137%; in data set [4], 82%; in data set [6] it was 115%. The viability at 18 h, 5 µM in data set [5] was 84%.

In the case of `Cn1c2ccc(Br)cc2c2nc(SCC(=O)NC3CCCCC3)n(-c3ccccc3)c(=O)c21`, the results for the EC50 in data set [1] and in data set [2] were 2.45 µM and 3.58 µM, respectively. Further, the Activity in data set [3] was 159%; in data set [4], 103%; in data set [6], 120%. Further, the viability at 18 h, 5 µM in data set [5] is 63%.

`Cn1c2ccc(N)cc2c2nc(SCC(=O)NC3CCCCC3)n(-c3ccccc3)c(=O)c21`: the EC50 in data set [1] and in data set [2] was more than 10 µM each time. The Activity in data set [3] worked out at 17%; in data set [4], 3%; in data set [6], 0%. For the same molecule, in data set [5], the viability at 18 h, 5 µM worked out at 102%.

For the molecule `Cn1c2ccc(-c3ccc(-c4ccccc4)cc3)cc2c2nc(SCC(=O)NC3CCCCC3)n(-c3ccccc3)c(=O)c21`, the EC50 in data set [1] and in data set [2] was more than 10 µM in each case. In addition, the Activity in data set [3] was 31%; in data set [4] it was 1%; in data set [6] it was 0%. For the same molecule, the viability at 18 h, 5 µM in data set [5] was 23%.

As to `Cn1c2ccc(I)cc2c2nc(SCC(=O)NC3CCCCC3)n(-c3ccccc3)c(=O)c21`, the 50% effective concentration (EC50) worked out at 2.51 µM in data set [1] and 3.75 µM in data set [2]. The Activity in data set [3] was 204%; in data set [4], 104%; in data set [6], 74%. Besides, the viability at 18 h, 5 µM in data set [5] stood at 75%.

As for `O=C(CSc1nc2c3c([nH]c2c(=O)n1-c1ccccc1)CCCC3)NC1CCCCC1`, the EC50 in data set [1] is 7.12 µM; in data set [2] it was more than 10 µM. Besides, the results for the Activity in data set [3], in data set [4] and in data set [6] were 27%, 36% and 80%, respectively. Moreover, in data set [5], the viability at 18 h, 5 µM was determined as 91%.

On to `Cn1c2ccccc2c2nc(S(=O)(=O)CC(=O)NC3CCCCC3)n(-c3ccccc3)c(=O)c21`, for which the EC50 in data set [1] and in data set [2] was more than 10 µM throughout. For the same molecule, the Activity in data set [3] was 16%; in data set [4] it was 2%; in data set [6], 0%. Besides, the viability at 18 h, 5 µM in data set [5] amounted to 50%.

In the case of `Cc1c(C)n(C)c2c(=O)n(-c3ccccc3)c(SCC(=O)NC3CCCCC3)nc12`, the EC50 in data set [1] and in data set [2] was more than 10 µM in each case. Besides, the Activity was 12% in data set [3], 22% in data set [4] and 81% in data set [6]. For the same molecule, the viability at 18 h, 5 µM in data set [5] is 100%.

In the case of `O=C(CCCSc1nc2c([nH]c3ccccc32)c(=O)n1-c1ccccc1)NC1CCCCC1`, the EC50 in data set [1] and in data set [2] was more than 10 µM in each case. For the same molecule, the values for the Activity in data set [3], in data set [4] and in data set [6] were 8%, 2% and 0%, respectively. Besides, in data set [5], the viability at 18 h, 5 µM came to 70%.

With `Cn1c2ccc(C#C[Si](C)(C)C)cc2c2nc(SCC(=O)NC3CCCCC3)n(-c3ccccc3)c(=O)c21`, the EC50 in data set [1] is 3.3 µM; in data set [2], more than 10 µM. Besides, the Activity came out at 87% in data set [3], 85% in data set [4] and 78% in data set [6]. Further, the viability at 18 h, 5 µM in data set [5] came to 73%.

With `Cn1c2ccc(-c3cccc4ccccc34)cc2c2nc(SCC(=O)NC3CCCCC3)n(-c3ccccc3)c(=O)c21`, the EC50 in data set [1] amounted to 2.58 µM; in data set [2] it was 2.12 µM. The Activity came to 72% in data set [3], 38% in data set [4] and 80% in data set [6]. Further, the viability at 18 h, 5 µM in data set [5] worked out at 102%.

For the molecule `O=C(CSc1nc2cc[nH]c2c(=O)n1-c1ccccc1)NC1CCCCC1`, the EC50 in data set [1] and in data set [2] was more than 10 µM each time. Also, the values for the Activity in data set [3], in data set [4] and in data set [6] were 7%, 4% and 0%, respectively. Further, in data set [5], the viability at 18 h, 5 µM was 99%.

Consider `Cn1c2ccccc2c2nc(NCC(=O)NC3CCCCC3)n(-c3ccccc3)c(=O)c21`, for which the EC50 in data set [1] and in data set [2] was more than 10 µM in each case. The Activity came to 10% in data set [3], 2% in data set [4] and 1% in data set [6]. Besides, in data set [5], the viability at 18 h, 5 µM was 113%.

On to `Cc1[nH]c2c(=O)n(-c3ccccc3)c(SCC(=O)NC3CCCCC3)nc2c1C`, for which the EC50 in data set [1] and in data set [2] was more than 10 µM each time. The Activity in data set [3] was determined as 18%; in data set [4], 28%; in data set [6] it was 78%. Besides, the viability at 18 h, 5 µM in data set [5] worked out at 70%.

On to `Cn1ccc2nc(SCC(=O)NC3CCCCC3)n(-c3ccccc3)c(=O)c21`, for which the EC50 in data set [1] and in data set [2] was more than 10 µM in each case. Besides, the Activity in data set [3] came to 17%; in data set [4], 5%; in data set [6], 1%. For the same molecule, the viability at 18 h, 5 µM in data set [5] amounted to 117%.

In the case of `O=c1c2[nH]c3ccccc3c2nc(SCCCC2CCCCC2)n1-c1ccccc1`, the EC50 in data set [1] and in data set [2] was more than 10 µM each time. Besides, the Activity in data set [3] is 9%; in data set [4] it was 1%; in data set [6] it was 0%. Further, the viability at 18 h, 5 µM in data set [5] was determined as 57%.
